CHRM5 antagonist = blocks acetylcholine activation of human M5 receptor | 360,000 compounds, 0.59% hits | CHO-hM5 cells, Fluo-8 calcium fluorescence, ACh EC80 | inhibition, % at 3 µM;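 active = inhibition above a per-plate cutoff, the mean of that plate's test compounds plus 3 SD, cut at about 27% in these data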;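 also: 0% = acetylcholine EC80 with DMSO and 100% = DMSO without agonist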
M5 PAM = CHRM5 positive allosteric modulation; P08912; CHO-K1 hM5, Fluo-8 calcium, ACh EC20 PAM; 0% = ACh EC20, 100% = ACh EC100; activation, % at 3 µM; 360,000 compounds, 0.3% hits; AID 624038;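 active = activation above the run cutoff, the mean activation of all test compounds plus 3 SD, cut at about 18% in these data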
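Assay system: CHO-K1 hM5 cells. Also added: acetylcholine at EC20 concentration, added after compound. Dosing: 3 µM, single dose. Times: compound preincubation 140 s before EC20 acetylcholine addition. Signal: Fluo-8 calcium fluorescence. Measure: % activation relative to EC20 and EC100 ACh responses. Repeats: singlicate, one well per test compound.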
CHRM5 agonist = agonists of human muscarinic M5 receptor (CHRM5) | 360,000 compounds, 0.19% hits | activation, % at 3 µM | P08912 | CHO-K1 hM5 cells, Fluo-8 calcium fluorescence; 0% DMSO wells, 100% maximal acetylcholine response;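 active = activation above the run's mean over test compounds plus 3 SD, cut at about 23% in these data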;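 also: signal is peak over basal fluorescence ratio across the kinetic read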
M4 PAM = CHRM4 positive allosteric modulation. P08173. CHO-K1 hM4/Gqi5, Fluo-8 calcium fluorescence, ACh EC20; 0% = ACh EC20, 100% = maximal ACh. activation, % at 3 µM. 360,000 compounds, 0.4% hits;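 active = activation above its plate's cutoff, the mean activation of sample wells plus 3 SD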
Target sequence (P08173 whole entry, looked up): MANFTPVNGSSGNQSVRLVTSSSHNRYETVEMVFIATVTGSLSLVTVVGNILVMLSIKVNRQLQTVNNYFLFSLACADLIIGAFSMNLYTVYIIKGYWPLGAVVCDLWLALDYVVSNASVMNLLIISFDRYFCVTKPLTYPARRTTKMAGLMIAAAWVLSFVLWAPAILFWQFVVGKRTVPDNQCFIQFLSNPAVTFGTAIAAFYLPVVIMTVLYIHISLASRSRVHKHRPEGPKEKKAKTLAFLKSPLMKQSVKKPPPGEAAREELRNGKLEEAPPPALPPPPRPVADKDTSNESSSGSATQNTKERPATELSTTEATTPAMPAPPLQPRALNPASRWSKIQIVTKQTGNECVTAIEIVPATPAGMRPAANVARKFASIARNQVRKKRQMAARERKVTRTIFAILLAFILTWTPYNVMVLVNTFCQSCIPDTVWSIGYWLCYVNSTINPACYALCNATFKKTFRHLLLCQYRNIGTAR
M4 antag = blocks acetylcholine activation of human M4 receptor; P08173; CHO-hM4 cells, ACh EC80, Fluo-8 calcium fluorescence; inhibition, % at 3 µM; 360,000 compounds, 0.73% hits; AID 624125;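 active = inhibition above its plate's cutoff, the mean inhibition of sample wells plus 3 SD, cut at about 27% in these data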;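 also: 0% = acetylcholine EC80 with DMSO and 100% = DMSO without agonist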
M4 ag = CHRM4 agonism in calcium assay | activation, % at 3 µM | 360,000 compounds, 0.14% hits | P08173 | CHO-K1 hM4/Gqi5, Fluo-8 calcium fluorescence; vehicle 0%, full acetylcholine response 100%;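 active = activation above the run mean over all test wells plus 3 SD, cut at about 32% in these data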;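 also: peak over basal fluorescence ratio per well then scaled between controls; 0% = DMSO wells and 100% = acetylcholine at EC100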
Starred values were filed as active, the others as inactive; ! = not confirmed by another sample. Hits are enriched below; roughly 1.8% of the tested compounds scored in any of these assays.

C/C(CS(=O)(=O)c1ccc(Cl)c(Cl)c1)=N/NC(N)=S was read as CHRM5 antagonist 4.5, M5 PAM -2.2, CHRM5 agonist -2.0, M4 PAM -1.4, M4 antag -5.1 and M4 ag 3.2.
Screening c1sc2[n+](c1C13CC4CC(CC(C4)C1)C3)CCS2 returned CHRM5 antagonist -2.1, M5 PAM -5.8, CHRM5 agonist -8.7, M4 PAM -12.3, M4 antag 34.3* and M4 ag 0.1.
Screening COc1cc(/C=C2\SC(=S)N(NC(=O)c3cccc(O)c3)C2=O)ccc1O returned CHRM5 antagonist 8.6, M5 PAM -9.4, CHRM5 agonist 9.9, M4 PAM -13.5, M4 antag 11.9 and M4 ag 36.1*.
`CS(=O)(=O)c1ccc(Cl)c(NC(=O)CN2CCN(C(=O)c3cccs3)CC2)c1` gave CHRM5 antagonist 10.0, M5 PAM -0.7, CHRM5 agonist 0.6, M4 PAM -4.2, M4 antag -3.4 and M4 ag 1.3.
For Cc1ccccc1C(=O)NNC(=S)NC(=O)c1ccc(Cl)cc1Cl the results were CHRM5 antagonist 25.9, M5 PAM -17.0, CHRM5 agonist 53.0*, M4 PAM -26.1, M4 antag 23.1 and M4 ag 84.0*.
For CCC(c1nc2ccccc2[nH]1)n1c(=O)c(-c2cccnc2)nc2ccccc21 (stereo not given) the results were CHRM5 antagonist 2.3, M5 PAM 2.2, CHRM5 agonist 0.3, M4 PAM -1.9, M4 antag 13.4 and M4 ag -2.3.
For NC(=O)c1cccc2c(=O)oc3ccccc3c12 the results were CHRM5 antagonist -9.8, M5 PAM 18.8*, CHRM5 agonist -2.5, M4 PAM 6.3, M4 antag -5.2 and M4 ag 0.6.
COCCNCCOc1ccc(C)cc1[N+](=O)[O-] was read as CHRM5 antagonist -9.8, M5 PAM 0.7, CHRM5 agonist -2.5, M4 PAM -10.0, M4 antag 10.7 and M4 ag 0.6.
For O=C(CN1CCCCCC1)NN(Cc1ccccc1)c1ccccc1 the results were CHRM5 antagonist 12.3, M5 PAM -26.0, CHRM5 agonist -18.8, M4 PAM -49.2, M4 antag 29.3* and M4 ag 0.2.
For COc1ccc(S(=O)(=O)N2CCC(NC(=O)c3cccnc3)CC2)cc1 the results were CHRM5 antagonist 7.6, M5 PAM -1.8, CHRM5 agonist -4.7, M4 PAM -7.2, M4 antag -5.6 and M4 ag -0.6.
CC(=O)c1ccc(N2CCN(C(=O)/C=C/c3ccc(S(=O)(=O)NCc4ccco4)cc3)CC2)cc1 was read as CHRM5 antagonist 23.1, M5 PAM -34.0, CHRM5 agonist -6.2, M4 PAM -28.3, M4 antag 37.5* and M4 ag 21.1.
Screening Cc1nc(N)c(C#N)c(-c2cccnc2)c1C returned CHRM5 antagonist -16.3, M5 PAM 26.2*, CHRM5 agonist -3.8, M4 PAM 5.2, M4 antag -16.0 and M4 ag 0.3.
`CCOc1ccc(N2CC(O)(c3cccs3)[N+]3=C2CCCC3)cc1` (stereo not given) gave CHRM5 antagonist 35.8*, M5 PAM -33.3, CHRM5 agonist -16.5, M4 PAM -18.2, M4 antag 25.7 and M4 ag 1.3.
For O=C(NCc1cccc(F)c1)c1cccc2c1C(=O)c1ccc(N3CCCC3)cc1S2(=O)=O the results were CHRM5 antagonist 16.6, M5 PAM -36.2, CHRM5 agonist 35.2*, M4 PAM -16.2, M4 antag 12.7 and M4 ag 79.7*.
For COC(=O)c1c(NC(C)=O)sc(C)c1C the results were CHRM5 antagonist -5.2, M5 PAM 8.8, CHRM5 agonist -5.8, M4 PAM -2.3, M4 antag 0.8 and M4 ag 0.1.
For O=C(Nc1cnn(Cc2ccc(Cl)cc2Cl)c1)c1noc2c1CCCC2 the results were CHRM5 antagonist -0.3, M5 PAM -4.6, CHRM5 agonist 0.6, M4 PAM -5.4, M4 antag 4.1 and M4 ag 5.3.
For CCOC(=O)N1CCN(C(=O)CNC(=O)Cn2cnc3ccccc3c2=O)CC1 the results were CHRM5 antagonist 2.9, M5 PAM 8.2, CHRM5 agonist -3.5, M4 PAM 21.4*, M4 antag 14.4 and M4 ag 0.1.
For O=C(CCC(=O)N1CCN(c2ccc(Cl)c(Cl)c2)CC1)c1ccccc1 the results were CHRM5 antagonist 27.3*, M5 PAM -14.9, CHRM5 agonist 3.1, M4 PAM -8.9, M4 antag 16.6 and M4 ag 11.4.
For COc1cc(CN2C[C@@H](CO)O[C@@H](n3cnc4c(Nc5ccccc5)ncnc43)C2)cc(OC)c1OC the results were CHRM5 antagonist 25.1, M5 PAM -17.8, CHRM5 agonist 3.2, M4 PAM -12.2, M4 antag 4.9 and M4 ag 17.6.
Screening CC(C)C1S/C(=N/N=C/c2ccco2)NC1=O (stereo not given) returned CHRM5 antagonist 4.8, M5 PAM -4.3, CHRM5 agonist 2.5, M4 PAM 1.9, M4 antag 29.5* and M4 ag 2.2.
For OCCN1CCN(CC/C=C2/c3ccccc3Sc3ccc(Cl)cc32)CC1 the results were CHRM5 antagonist 13.7, M5 PAM -10.3, CHRM5 agonist 1.9, M4 PAM -10.9, M4 antag 8.8 and M4 ag 5.2.
Screening O=C(CSc1n[nH]c(=O)n1-c1cccnc1)Nc1ccccc1Cl returned CHRM5 antagonist -4.4, M5 PAM 0.1, CHRM5 agonist -1.1, M4 PAM 4.7, M4 antag -10.8 and M4 ag -0.1.
Screening CC1(C(=O)Nc2ccc(Cl)c(Cl)c2)CCN1Cc1ccccc1OC(F)F (stereo not given) returned CHRM5 antagonist -9.8, M5 PAM 1.8, CHRM5 agonist -0.4, M4 PAM 11.7, M4 antag -11.7 and M4 ag 0.4.
For CCN1CCN(Cc2ccc(C(=O)Nc3ccc(C)c(NCc4cnc(NC(=O)OC)cn4)c3)cc2C(F)(F)F)CC1 the results were CHRM5 antagonist 4.8, M5 PAM -4.7, CHRM5 agonist -3.4, M4 PAM -4.1, M4 antag 33.1*! and M4 ag -0.2.

From PubChem
